From PubChem
The list is not random: actives were taken first. Their share in the collection is about 1.4%.
PKA-R2B act – activators of human PKA-R2B complex | AID 504700 | activation, % at 11.4 µM | PKA-R2B holoenzyme dissociation, Cy5-IP20 fluorescence polarization; R2B truncated from residue 108, S112A mutant; 0% DMSO only, 100% 113 µM cGMP | 340,000 compounds, 0.079% hits | P22694+P31323;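 active = activation above a cutoff set at the mean over all compounds plus 3 SD, cut at about 18% in these data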;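 note: higher means more holoenzyme dissociation and a rise in polarization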
PKA-R1A act – activators of PKA-R1A complex. PKA-R1A dissociation, Cy5-IP20 fluorescence polarization; scaled: DMSO 0%, 113 µM cGMP 100%. activation, % at 11.4 µM. 340,000 compounds, 0.083% hits;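 active = percent activation above the mean of all tested compounds plus 3 SD, cut at about 19% in these data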;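 note: higher means more PKAc released from R1A so a rise in polarization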
SR-BI DiI inh – inhibitors of mouse SR-BI mediated HDL lipid uptake; 320,000 compounds, 0.96% hits; inhibition, % at 12.5 µM; AID 488896; Q61009; ldlA[mSR-BI] CHO cells, DiI-HDL uptake fluorescence, 3 h;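 active = mean replicate inhibition of at least 70% and a set share of replicates each scoring 70 or more; inconclusive = meets just one of the two criteria; inactive = fails both criteria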
Target sequence (Q61009 whole entry, looked up): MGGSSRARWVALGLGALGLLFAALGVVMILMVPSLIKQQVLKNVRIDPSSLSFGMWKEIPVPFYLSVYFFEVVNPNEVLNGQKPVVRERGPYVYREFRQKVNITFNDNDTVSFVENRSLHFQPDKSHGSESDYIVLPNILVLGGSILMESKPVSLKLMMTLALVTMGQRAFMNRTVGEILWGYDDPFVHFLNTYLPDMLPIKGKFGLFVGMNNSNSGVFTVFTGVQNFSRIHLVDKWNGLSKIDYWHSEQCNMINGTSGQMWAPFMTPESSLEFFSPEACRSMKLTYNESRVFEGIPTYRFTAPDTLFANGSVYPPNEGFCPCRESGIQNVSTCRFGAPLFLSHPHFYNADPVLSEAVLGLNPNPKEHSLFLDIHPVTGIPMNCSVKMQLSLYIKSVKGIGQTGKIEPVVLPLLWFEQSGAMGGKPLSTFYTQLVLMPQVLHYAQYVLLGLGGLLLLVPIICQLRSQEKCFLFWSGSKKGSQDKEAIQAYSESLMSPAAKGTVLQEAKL
SR-BI DiI-HDL act – SR-BI HDL lipid transfer activation | CHO ldlA[mSR-BI] cells, DiI-HDL uptake fluorescence, 3 h; 100 = double the neutral-control signal | 320,000 compounds, 0.096% hits | activation, % at 12.5 µM;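 active = mean replicate activation of at least 60% and every replicate at or above 60%; inconclusive = mean or all-replicate condition met, but not both; inactive = mean below 60% and not all replicates reaching 60%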
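Test system: SR-BI-overexpressing, LDLR-lacking CHO cells; Medium: Ham's F12 with 0.5% BSA, HEPES 25 mM, pH 7.4; Schedule: 3 h, 37 °C; Technique: bottom-read fluorescence, 550/595 nm.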
Vif imaging – HIV Vif inhibition; inhibition, % at 7.49 µM; 340,000 compounds, 0.35% hits; HEK293T cells, Vif self-association by quenched fluorescence, imaging, 24 h; in the data active = inhibition above about 50%, passing the limit was not always enough; inconclusive = no clear call, values can overlap the other calls; inactive = below about 31%
Hits are given with their value; n = inactive; u = inconclusive; x = no result given.

SMILES	PKA-R2B act	PKA-R1A act	SR-BI DiI inh	SR-BI DiI-HDL act	Vif imaging
Cc1ccccc1-c1csc(C(C)(O)c2cccnc2)n1 (centres undefined)	x	x	x	x	n
COc1ccc(Cl)cc1Nc1nc(-c2sc(NC(=O)c3ccco3)nc2C)cs1	n	n	88.6	n	n
O=C(Nc1ccc(-c2nc3ccc(NC(=O)c4cccs4)cc3[nH]2)cc1)c1cccs1	n	n	n	n	80
CCOc1ccc(NC(=O)COn2nnc3ccc(S(=O)(=O)N4CCOCC4)cc32)cc1	n	n	n	n	n
CC(C)c1ccc(NC(=O)C2Cc3c(-c4ccco4)ccnc3O2)cc1 (centres undefined)	x	x	x	x	n
O=C(NC1CC1)c1cc2c(F)cccc2s1	n	n	n	n	n
CCN(CC)S(=O)(=O)c1ccc(-c2nnc(SCc3nnc(-c4ccc(C)cc4)o3)o2)cc1	n	n	n	n	n
CCOC(=O)c1c(C)[nH]c(-c2csc(N)n2)c1C	n	n	n	n	112
CC(=O)c1cccc(NC(=O)c2ccc3ccccc3c2)c1	n	n	72	n	n
O=C(O)c1cc(-c2ccc(/C=N/N3C(=O)C4C5C=CC(C6CC56)C4C3=O)o2)ccc1Cl (centres undefined)	n	n	n	n	n
Cc1cc(Br)cc(/C=N/NC(=O)c2ccc3c(c2)OCO3)c1O	n	n	146.1	n	n
N#C/C(=N\Nc1ccccc1F)c1nc(-c2ccccc2)cs1	n	n	71	n	n
OCC1OC(n2cnc3c(NC4CCCC4)ncnc32)C(O)C1O (centres undefined)	n	n	n	n	u
CC1=C/C(=N\OS(=O)(=O)c2ccccc2)C(C(C)C)=CC1=O	n	n	82.8	n	n
CCCn1c(C)cc(/C=C(\C#N)C(=O)OCC(=O)N(CC)c2c(N)n(Cc3ccccc3)c(=O)[nH]c2=O)c1C	n	n	n	n	n
O=C(Nc1ccccc1)c1ccc(=O)n(Cc2ccc(F)c(F)c2)c1	n	n	n	n	n
COc1ccc(NC(=O)c2ccc(Cl)c(S(=O)(=O)NCC3CCCO3)c2)c(OC)c1 (centres undefined)	n	n	n	n	n
C/C(=N/NC(=O)CSCc1ccc(Cl)cc1)c1cccc(NC(=O)c2ccccc2)c1	n	n	81	n	n
CC(C)=CCc1c2c(c3occ(-c4ccc(O)cc4)c(=O)c3c1O)C=CC(C)(C)O2	n	n	n	n	n
C[C@@H](CO)NC(=O)[C@H]1O[C@@H](n2cnc3c(N)ncnc32)[C@H](O)[C@@H]1O	x	x	x	x	n
O=C(Nc1ccc(F)cc1)Nc1ccc(N2CCCC2)c(S(=O)(=O)Nc2ccccc2Cl)c1	n	n	87	n	n
CN(Cc1ccccc1)C(=O)c1cccc(NC(=O)Cc2ccc(NC(=O)C3CCN(C(=O)C4CCC4)CC3)cc2)c1	n	n	92	n	n
Cc1nc2ccccc2c(C)c1CC(=O)OC(C)C(=O)NC1(C#N)CCCCC1 (centres undefined)	n	n	n	n	n
O=C(NC1CCCCC1)[C@@H]1CC=C[C@@H]2CCN(C3CCCCC3)C(=O)[C@@H]21	n	n	n	n	53
Fc1ccc(-c2cc(-c3nnc4n3CCCCC4)c3ccccc3n2)cc1	n	n	n	n	n
SMILES	PKA-R2B act	PKA-R1A act	SR-BI DiI inh	SR-BI DiI-HDL act	Vif imaging
O=C(Nc1ccc(Cl)c(Cl)c1)Nc1ccccc1O	n	n	78	n	n
O=C(N/N=C/c1ccccc1[N+](=O)[O-])c1ccc(CN2CCOCC2)cc1	n	n	n	n	n
COc1ccc(-c2cc(C(=O)Nc3cnn(Cc4ccccc4C)c3)no2)cc1OC	n	n	n	n	86
Cc1ccc(CONC(=O)/N=C/N(C)C)cc1	n	n	n	n	63.3
C/C(CC(=O)Nc1ccc(Cl)c(C(F)(F)F)c1)=N\NC(N)=S	n	n	80.1	n	n
O=C(NCc1ccc(Cl)cc1)N1CCOCC1	n	n	n	n	50.4
CC(C)OC(=O)c1cc(NC(=O)c2nn(C)cc2Br)cc(C(=O)OC(C)C)c1	n	n	n	n	n
COc1ccc(S(=O)(=O)N2CCOC2CNC(=O)C(=O)NCCCN2CCOCC2)cc1C (centres undefined)	n	n	n	n	n
COc1ccc(CC(=O)OCC(=O)Nc2ccc3[nH]c(=O)[nH]c3c2)cc1OC	n	n	x	x	n
CC/C(=N/NC(=O)c1ccccc1O)c1c(C)[nH]n(-c2ccccc2)c1=O	n	n	137.0	n	n
NC(CCc1ccccc1)c1csc(Nc2ccc(C(=O)c3ccccc3)cc2)n1 (centres undefined)	x	x	x	x	56.8
O=C(N/N=C/c1cc(Br)cc(Cl)c1O)c1ccc2c(c1)OCO2	n	n	132	n	n
COc1cccc(N2CC(NC(=O)C(=O)c3c[nH]c4ccccc34)CC2=O)c1 (centres undefined)	n	n	n	n	n
COc1ccc(OC)c(Nc2nc(-c3sc(NC(=O)C(C)(C)C)nc3C)cs2)c1	n	n	81.5	n	n
CCCOc1cccc(-c2cc(C(=O)NN)c3ccccc3n2)c1	n	n	84.4	n	n
COc1ccc(-c2csc(N(CC3CCCO3)C(=O)c3ccc(C)cc3)n2)cc1 (centres undefined)	n	n	77	n	n
CCc1cccc(C)c1NC(=S)NCC1CCN(c2ccc(OC)cc2)C1 (centres undefined)	n	n	82.9	n	n
O=C1CC(NS(=O)(=O)c2cc(F)ccc2F)CN1c1cccc(F)c1 (centres undefined)	n	n	n	n	n
COc1cc2nc(N(CCCN(C)C)C(=O)c3ccc(S(=O)(=O)N4CCc5ccccc54)cc3)sc2cc1OC	n	n	n	n	50.3
COc1cccc(-c2cc(C(=O)NCc3ccco3)no2)c1	n	n	n	n	n
O=C(Cc1ccc(NC(=O)C2CCCN(C(=O)C3CCCC3)C2)cc1)Nc1cccc(C(=O)N2CCCCC2)c1 (centres undefined)	n	n	73	n	n
O=C(Cc1ccc(NC2=NC3CS(=O)(=O)CC3S2)cc1)NCc1ccccc1Cl (centres undefined)	n	n	n	n	n
Cc1c(C(=O)N(C)Cc2ccc(F)cc2)sc(=O)n1Cc1ccccc1C#N	x	x	x	x	n
Cc1cc(C)n(-c2ccc(C(=O)N3CCN(S(=O)(=O)c4ccc(OC(F)(F)F)cc4)CC3)cc2)n1	n	n	x	x	n
O=C(N/N=C/c1cc(Br)c(O)c(Br)c1O)c1ccc2c(c1)OCCO2	n	n	n	n	n
CCCOc1ccc(C(=O)Nc2ccc(S(=O)(=O)N3CCN(C)CC3)cc2)cc1	n	n	n	n	n
Cc1nc(SCCc2ccccc2)[nH]c(=O)c1C	n	n	n	n	n
Cc1nn(Cc2ccc(F)cc2)c(C)c1NC(=O)CCCn1nc([N+](=O)[O-])cc1C	n	n	x	x	n
